The source made the active and inactive calls. No cut-off for these calls is given here.
Tests used:
[1] = Antiproliferative activity against human U373 cells after 72 hrs by MTT assay; format: functional, cell-based, U-373MG ATCC; conditions: U373 MG
Summary of the method: (§1)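 MTT assay: cells in RPMI 1640 with 10% heat-inactivated FCS at 37 °C and 5% CO2 were seeded 24 h before treatment. They were exposed 72 h to compound at 0.01–100 μM, with DMSO as solvent.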

SN12C = assay: Growth inhibition of human SN12C cells after 48 hrs by SRB assay; format: functional
U-373MG ATCC [2] = assay: Inhibition of spheroid forming capacity of human U373 cells assessed as decrease in volume of multicellular tumor spheroids at 5 to 10 uM treated for 24 hrs measured after 96 hrs by bright field microscopic method; format: functional, cell-based
Summary of the method: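 Spheroids formed from 1 × 10^3 cells in 25 μL. Cells were pretreated 24 h with compound then left untreated 96 h, or untreated spheroids were cultured 96 h with compound. Surface measured from bright-field images; volume in voxels from 3D plots after image segmentation. Mean ± SD of three independent experiments.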

HCT-116 = assay: Growth inhibition of human HCT116 cells after 48 hrs by SRB assay; format: functional; conditions: HCT-116, 48 h
KM12 = assay: Growth inhibition of human KM12 cells after 48 hrs by SRB assay; format: functional; conditions: KM12, 48 h
U-373MG ATCC [3] = assay: Antiproliferative activity against human U373 cells transfected with SIRT1/2 siRNA at IC50 for MTT assay after 72 hrs by time-lapse videomicroscopy; format: functional, cell-based
HCT-15 = assay: Growth inhibition of human HCT15 cells after 48 hrs by SRB assay; format: functional; conditions: HCT-15, 48 h
[4] = molecular target: T1, NAD-dependent protein deacetylase sirtuin-2 (Homo sapiens) (UniProt Q8IXJ6); assay: Inhibition of SIRT2 in human Hs683 cells assessed as increase of alpha-tubulin acetylation at 2.5 uM after 8 hrs by Western blotting method relative to control; format: cell-based
T1 sequence (whole entry): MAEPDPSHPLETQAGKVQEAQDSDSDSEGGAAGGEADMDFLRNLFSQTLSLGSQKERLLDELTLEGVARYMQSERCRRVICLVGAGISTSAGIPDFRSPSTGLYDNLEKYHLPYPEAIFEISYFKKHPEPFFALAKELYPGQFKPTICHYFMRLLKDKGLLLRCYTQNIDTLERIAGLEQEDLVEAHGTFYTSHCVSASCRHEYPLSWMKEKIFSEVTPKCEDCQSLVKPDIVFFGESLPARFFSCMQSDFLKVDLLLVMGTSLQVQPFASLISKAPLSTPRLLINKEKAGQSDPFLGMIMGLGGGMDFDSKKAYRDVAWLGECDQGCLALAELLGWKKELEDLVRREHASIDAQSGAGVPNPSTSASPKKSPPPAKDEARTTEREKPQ

[5] = molecular target: T1, NAD-dependent protein deacetylase sirtuin-2 (Homo sapiens); assay: Inhibition of SIRT2 in human U373 cells assessed as increase of alpha-tubulin acetylation at 1 uM after 8 hrs by Western blotting method relative to control; format: cell-based
HT-29 = assay: Growth inhibition of human HT-29 cells after 48 hrs by SRB assay; format: functional; conditions: HT-29, 48 h
[6] = molecular target: T2, NAD-dependent protein deacetylase sirtuin-1 (Homo sapiens) (UniProt Q96EB6); assay: Inhibition of SIRT1 in human Hs683 cells assessed as increase of histone H4 acetylation at 10 to 25 after 8 to 24 hrs by Western blotting method; format: cell-based
T2 sequence (whole entry): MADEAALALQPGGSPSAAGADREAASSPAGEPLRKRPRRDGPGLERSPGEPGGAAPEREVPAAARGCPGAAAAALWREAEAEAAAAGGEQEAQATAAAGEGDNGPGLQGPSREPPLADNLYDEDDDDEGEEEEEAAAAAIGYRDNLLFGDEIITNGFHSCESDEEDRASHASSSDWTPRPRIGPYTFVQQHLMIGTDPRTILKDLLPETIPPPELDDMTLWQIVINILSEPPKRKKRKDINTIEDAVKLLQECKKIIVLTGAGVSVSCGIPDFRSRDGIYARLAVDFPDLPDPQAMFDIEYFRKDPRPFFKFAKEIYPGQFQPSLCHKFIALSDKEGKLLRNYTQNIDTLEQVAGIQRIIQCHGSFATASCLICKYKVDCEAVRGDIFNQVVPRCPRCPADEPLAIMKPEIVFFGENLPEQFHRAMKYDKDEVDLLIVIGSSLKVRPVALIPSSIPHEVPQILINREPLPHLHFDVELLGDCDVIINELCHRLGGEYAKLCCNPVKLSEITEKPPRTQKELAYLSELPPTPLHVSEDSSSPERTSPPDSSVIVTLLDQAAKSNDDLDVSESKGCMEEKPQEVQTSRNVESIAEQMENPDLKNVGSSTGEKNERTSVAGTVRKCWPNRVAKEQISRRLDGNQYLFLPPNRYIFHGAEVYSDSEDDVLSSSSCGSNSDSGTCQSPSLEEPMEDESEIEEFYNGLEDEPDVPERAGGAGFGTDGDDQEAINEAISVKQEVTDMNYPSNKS

SK-MEL-5 = assay: Growth inhibition of human SK-MEL-5 cells after 48 hrs by SRB assay; format: functional; conditions: SK-MEL-5, 48 h
[7] = molecular target: T3, NAD-dependent protein deacetylase sirtuin-1 (Homo sapiens, UniProt Q96EB6); assay: Inhibition of N-terminal His-tagged recombinant human SIRT-1 expressed in Escherichia coli using Fluor-de-Lys-SIRT1 as substrate after 15 mins by fluorescence assay
T3 sequence (Q96EB6 whole entry): T2 sequence (whole entry)

Hs 683 = assay: Antitumor activity against CM-Dil fluorescent dye labeled human Hs683 cells xenografted in zebrafish embryo at 5 to 10 uM preincubated with tumor for 30 hrs followed by tumor implantation in zebra fish yolk sac measured after 72 hrs by fluorescence microscopy; format: functional, cell-based
Summary of the method: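 Cells were pretreated in vitro at 5 or 10 μM for 30 or 36 h and labeled with CM-DiI 2 h before injection. Then 100–200 cells were injected into the yolk sac of wild-type zebrafish 48 h post-fertilization, anesthetized in 0.02% tricaine. Embryos were kept 72 h at 28.5 °C in Danieau solution with 0.003% phenylthiourea, and fluorescence was quantified in eight fish per condition.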

MDA-MB-231 = assay: Growth inhibition of human MDA-MB-231 cells after 48 hrs by SRB assay; format: functional; conditions: MDA-MB-231, 48 h
U-373MG ATCC [8] = assay: Cell cycle arrest in human U373 cells assessed as accumulation at G1 phase at IC50 after 24 to 48 hrs by propidium iodide staining-based flow cytometry; format: functional
Summary of the method: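 Cells were exposed to compound at the IC50 for each line from the 72 h MTT assay, or to a reference HDAC inhibitor at 2 μM. Cell cycle distribution was analyzed after 24 and 48 h. Results are mean ± SD of three independent experiments, with p values against control cells.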

KBC1 = assay: Antiproliferative activity against human KBC1 cells overexpressing ABCB1 after 72 hrs by MTT assay; format: functional, cell-based; summary of the method: as §1
[9] = molecular target: Histone deacetylase 3 (Homo sapiens) (UniProt O15379); assay: Inhibition of His-tagged recombinant human HDAC3 expressed in baculovirus infected insect cells at 0.1 to 100 uM using Fluor-de-Lys-SIRT1 as substrate after 15 mins by fluorescence assay
[10] = molecular target: T2, NAD-dependent protein deacetylase sirtuin-1 (Homo sapiens); assay: Inhibition of SIRT1 in human U373 cells assessed as increase of histone H4 acetylation at 5 uM after 8 hrs by Western blotting method relative to control; format: cell-based

Chain of Histone deacetylase 3 (Homo sapiens) (O15379 whole entry): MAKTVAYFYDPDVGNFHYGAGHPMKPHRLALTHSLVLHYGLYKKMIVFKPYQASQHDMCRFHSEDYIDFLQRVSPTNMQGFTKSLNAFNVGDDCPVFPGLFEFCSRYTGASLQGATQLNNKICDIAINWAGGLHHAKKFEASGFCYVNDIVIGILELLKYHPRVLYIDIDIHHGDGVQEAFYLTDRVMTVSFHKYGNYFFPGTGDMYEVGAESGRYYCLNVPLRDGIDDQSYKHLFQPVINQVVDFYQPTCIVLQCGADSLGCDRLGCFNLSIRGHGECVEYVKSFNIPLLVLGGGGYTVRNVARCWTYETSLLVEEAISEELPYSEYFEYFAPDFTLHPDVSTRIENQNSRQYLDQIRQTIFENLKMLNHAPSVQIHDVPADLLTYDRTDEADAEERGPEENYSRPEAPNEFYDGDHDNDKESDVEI

In the case of `CC(C)(C)OC(=O)Nc1ccc2c(c1)C(NC(=O)Nc1cccc(C#N)c1)CC(C)(C)O2` (centres undefined), the IC50 [1] is reported as 6 to 7.5 µM, the GI50 (SN12C) is reported as 5.5 µM and the inhibition (U-373MG ATCC [2]) is reported as “Active”. The GI50 (HCT-116) was 1.74 µM, the GI50 (KM12) was 4.07 µM and the Activity (U-373MG ATCC [3]) was “Active”. It also gave a GI50 (HCT-15) of 2 µM, a fold change (FC) [4] of 1.2 and a fold change (FC) [5] of 0.9. The GI50 (HT-29) was 6.92 µM, the inhibition [6] was “Active” and the GI50 (SK-MEL-5) was 0.427 µM. For the same compound, the IC50 [7] was 6.2 µM, the Activity (Hs 683) was “Active” and the GI50 (MDA-MB-231) was 4.27 µM. The Activity (U-373MG ATCC [8]) was “Active”, the Activity (KBC1) was “Active” and the inhibition [9] was “inactive”. The fold change (FC) [10] was 1.3.
